From ChEMBL document CHEMBL1135416, “Nonpeptide bradykinin B2 receptor antagonists: conversion of rodent-selective bradyzide analogues into potent, orally-active human bradykinin B2 receptor antagonists” (J Med Chem, 2002) come the findings set out here.

Converted amounts (≈) assume the structure as drawn.

The target in data set [1] is T1, B2 bradykinin receptor (Rattus norvegicus, UniProt P25023).
T1 sequence (P25023 whole entry): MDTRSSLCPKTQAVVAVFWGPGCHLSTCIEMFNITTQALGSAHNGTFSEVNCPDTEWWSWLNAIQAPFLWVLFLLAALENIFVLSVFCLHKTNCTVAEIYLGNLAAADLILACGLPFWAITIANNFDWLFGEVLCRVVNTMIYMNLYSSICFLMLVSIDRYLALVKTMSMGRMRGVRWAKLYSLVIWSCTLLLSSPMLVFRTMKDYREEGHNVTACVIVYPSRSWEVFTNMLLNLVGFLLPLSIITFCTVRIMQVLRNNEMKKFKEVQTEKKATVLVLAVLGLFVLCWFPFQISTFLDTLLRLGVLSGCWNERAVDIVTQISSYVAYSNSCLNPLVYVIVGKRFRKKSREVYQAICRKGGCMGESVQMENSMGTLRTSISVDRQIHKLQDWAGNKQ
Briefly: Inhibition of increase in [Ca2+] efflux from NG108-15 cells caused by activation of rat Bradykinin receptor B2. In kind it is functional, cell-based.

For data set [2], the target named is T2, B2 bradykinin receptor (Homo sapiens, UniProt P30411).
T2 sequence (P30411 whole entry): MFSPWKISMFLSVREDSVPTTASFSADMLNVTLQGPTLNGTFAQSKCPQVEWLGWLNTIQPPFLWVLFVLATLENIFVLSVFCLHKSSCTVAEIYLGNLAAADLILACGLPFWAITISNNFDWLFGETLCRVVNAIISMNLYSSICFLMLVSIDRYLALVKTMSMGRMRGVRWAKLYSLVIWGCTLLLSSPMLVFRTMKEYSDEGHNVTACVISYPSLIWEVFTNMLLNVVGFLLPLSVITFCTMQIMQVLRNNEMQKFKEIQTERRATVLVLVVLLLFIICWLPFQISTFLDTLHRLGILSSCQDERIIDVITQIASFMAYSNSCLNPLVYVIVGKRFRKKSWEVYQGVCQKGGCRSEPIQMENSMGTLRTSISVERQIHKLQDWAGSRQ
Nature of the data set: Antagonism of the [Ca2+] efflux actions of human Bradykinin receptor B2 (SK-N-SH neuroblastoma). In kind it is functional.

Data set [3] concerns the target T1, B2 bradykinin receptor. Briefly: Inhibition of Bradykinin receptor B2-mediated contractions of rat uterus smooth muscle. In kind it is functional, tissue-based.
In data set [4] the target is T2, B2 bradykinin receptor. Briefly: Displacement of [3H]BK (1 nM) from human Bradykinin receptor B2 expressed in Cos-7 cells. In kind it is cell-based. A digest of the protocol:
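[3H]BK was 1 nM and nonspecific binding was set with 10 µM BK. Incubation was 60 min at 4 °C, then GF/B filtration, a cold 50 mM Tris pH 7.4 wash and counting. Ki was derived from IC50 (Cheng–Prusoff). Data are mean ± SEM of ≥3 triplicate experiments.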
(In general: Loss of bound radioactivity is the signal in a displacement assay; it reports binding, not function.)

The species entered for data set [5] is Rattus norvegicus. Briefly: Reversal of turpentine-induced mechanical […] in rats. In kind it is functional. A digest of the protocol: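 Rats received an intraplantar injection of 50 µL turpentine/paraffin (1:1) into the left hind paw. Three days later, compound or vehicle was given orally or iv, and the paw withdrawal threshold (mean of two readings) was taken 1 h later. ED50 was the dose giving 50% of maximum reversal. Efficacy was the maximum reversal as % of the pre-turpentine threshold.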

Data set [6] addresses T1, B2 bradykinin receptor. Briefly: Inhibition of specific binding of [3H]-BK (1 nM) to rat Bradykinin receptor B2 by 50% in NG108-15 cell membranes. Also on record: species or system Membrane. The procedure, abridged: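 NG108-15 cell membranes (rodent B2) were diluted to about 0.3 mg/mL protein in 25 mM potassium phosphate pH 6.5 with 1 mM EGTA, 0.1 mM bacitracin, chymostatin and BSA. [3H]BK was 1 nM and nonspecific binding was set with 10 µM BK. Incubation was 60 min at 4 °C, followed by PEI-soaked GF/B filtration, a cold phosphate pH 6.5 wash and scintillation counting. Ki was derived from IC50 (Cheng–Prusoff). Data are mean ± SEM of ≥3 experiments in triplicate.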

In data set [7] the target is T2, B2 bradykinin receptor. Briefly: Antagonism of the [Ca2+] efflux actions of human Bradykinin receptor B2 (WI38 fibroblasts). In kind it is functional.
The species named for data set [8] is Rattus norvegicus. Briefly: Reversal of FCAT-induced mechanical […] in rats. In kind it is functional. A digest of the protocol:
(§1)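 Female Sprague-Dawley rats (100-120 g) under light enflurane received 100 µL FCA into one knee. Three to six days later, each hind paw was placed on a pressure transducer with the uninjected leg bearing 100 g, and the load tolerated by the injected leg was read half-hourly. Compounds were given after three control readings. The response was expressed as % maximal reversal (100% = equal load on both legs).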

For data set [9], the target named is T2, B2 bradykinin receptor. Briefly: Antagonism of the [Ca2+] efflux actions of the human Bradykinin receptor B2 (SK-N-SH neuroblastoma). In kind it is functional.
The target in data set [10] is T2, B2 bradykinin receptor. Nature of the data set: Antagonism of the [Ca2+] efflux actions of the human Bradykinin receptor B2 (WI38 fibroblasts). In kind it is functional.
Data set [11] in a line: Solubility at pH 7.4. In kind it is physicochemical. As to conditions: buffer.
For data set [12], the species on record is Rattus norvegicus. Nature of the data set: Duration of action (excess) in FCAT-induced mechanical […] in rats. In kind it is functional.
The species named for data set [13] is Rattus norvegicus. Briefly: Oral efficacy against FCAT-induced mechanical […] in rats. In kind it is functional. A digest of the protocol: as §1

As usually defined, the IC50 is the concentration needed to halve the response being measured. What is called Ki is a measure of affinity in units of concentration, obtained from inhibition or displacement. The low end stands for tighter binding, the high end for weaker binding. The ED50 is the midpoint of the dose-response relation. On to `CN(C)CCCN(C)CCNC(=O)[C@@H]1CCCN1S(=O)(=O)c1ccc(NNC(=O)NC2c3ccccc3CCc3ccccc32)c([N+](=O)[O-])c1`, for which the concentration for half-maximal inhibition (IC50) on B2 bradykinin receptor [1] is 105 nM; against B2 bradykinin receptor [2], 91 nM; against B2 bradykinin receptor [3], 2.4 nM; against B2 bradykinin receptor [7] it was 17 nM. Also, the inhibitory constant (Ki) was determined as 0.79 nM on B2 bradykinin receptor [4] and 10.7 nM on B2 bradykinin receptor [6]. Further, the ED50 in the data set filed under Rattus norvegicus [5] was found to be 0.11 µmol/kg; in the data set filed under Rattus norvegicus [8], 0.043 µmol/kg.
Consider `CN(C)CCCN(C)CCNC(=O)[C@@H]1CCCN1S(=O)(=O)c1ccc(N/N=C(\S)NC2c3ccccc3-c3ccccc32)c([N+](=O)[O-])c1`, for which the Ki at B2 bradykinin receptor [4] stood at 645 nM.
Consider `CN(C)CCCN(C)CCNC(=O)[C@@H]1CCCN1S(=O)(=O)c1ccc(N/N=C(\S)NC(c2ccccc2)c2ccccc2)c([N+](=O)[O-])c1`, for which the results for the Ki on B2 bradykinin receptor [4] and at B2 bradykinin receptor [6] were 119 nM and 0.023 nM, respectively.
The matching figures for `CN(C)CCN(C)CCNC(=O)c1cccn1S(=O)(=O)c1ccc(N/N=C(\S)NC2c3ccccc3CCc3ccccc32)c([N+](=O)[O-])c1`: 1.47 nM and 64.5 nM.
`CN(C)CCN(C)CCNC(=O)[C@@H]1CCCN1S(=O)(=O)c1ccc(NNC(=O)NC(c2ccccc2)c2ccccc2)c(Cl)c1` returned a Ki on B2 bradykinin receptor [6] of 7.3 nM.
With `CN(C)CCN(C)CCNC(=O)[C@@H]1CCCN1S(=O)(=O)c1ccc(N/N=C(\S)NC(c2ccccc2Cl)c2ccccc2Cl)c([N+](=O)[O-])c1`, the inhibitory constant (Ki) turned out to be 34.1 nM at B2 bradykinin receptor [4] and 5.46 nM at B2 bradykinin receptor [6].
As for `CN(C)CCN(C)CCNC(=O)c1cccn1S(=O)(=O)c1ccc(NNC(=S)NC(c2ccccc2)c2ccccc2)c([N+](=O)[O-])c1`, the Ki at B2 bradykinin receptor [4] turned out to be 237 nM.
By solubility is commonly meant the concentration that dissolves in the medium under given conditions. High values mean a readily soluble substance, low ones a poorly soluble substance. With `CN(C)CCCN(C)CCNC(=O)c1cccn1S(=O)(=O)c1ccc(NNC(=O)NC2c3ccccc3CCc3ccccc32)c([N+](=O)[O-])c1`, the IC50 against B2 bradykinin receptor [1] is 141 nM; on B2 bradykinin receptor [3], 1.9 nM; at B2 bradykinin receptor [9] it was 12 nM; against B2 bradykinin receptor [10], 55 nM. For the same compound, the Ki worked out at 2.79 nM on B2 bradykinin receptor [4] and 176 nM at B2 bradykinin receptor [6]. Also, the ED50 in the data set listed under Rattus norvegicus [5] is 0.32 µmol/kg; in the data set filed under Rattus norvegicus [8] it was 0.027 µmol/kg. Besides, the solubility in data set [11] is 400 µg/mL (≈ 569 µM).
Consider `CN(C)CCN(C)CCNC(=O)[C@@H]1CCCN1S(=O)(=O)c1ccc(NNC(=S)NC2c3ccccc3CCc3ccccc32)c([N+](=O)[O-])c1`, for which the Ki on B2 bradykinin receptor [4] was 4.67 nM; at B2 bradykinin receptor [6] it was 14.5 nM.
On to `CN(C)CCN(C)CCNC(=O)[C@H]1CCCN1S(=O)(=O)c1ccc(NNC(=S)NC(c2ccccc2)c2ccccc2)c([N+](=O)[O-])c1`, for which the inhibition constant (Ki) on B2 bradykinin receptor [4] came out at 1430 nM.
In turn, `CN(C)CCN(C)CCNC(=O)[C@@H]1CCCN1S(=O)(=O)c1ccc(NNC(=S)NC(c2ccccc2)c2ccccc2)c([N+](=O)[O-])c1` had a Time in the data set filed under Rattus norvegicus [12] of 4 h. At B2 bradykinin receptor [4], this compound displayed a Ki of 772 nM. The ED50 in the data set filed under Rattus norvegicus [13] came to 0.84 µmol/kg.
`CN(C)CCCN(C)CCNC(=O)c1cccn1S(=O)(=O)c1ccc(NNC(=O)NC2c3ccccc3CCc3ccccc32)c(Cl)c1` gave a Ki at B2 bradykinin receptor [4] of 253 nM.
For the compound `CN(C)CCCN(C)CCCNC(=O)[C@@H]1CCCN1S(=O)(=O)c1ccc(N/N=C(\S)NC(c2ccccc2)c2ccccc2)c([N+](=O)[O-])c1`, the Ki on B2 bradykinin receptor [4] stood at 95 nM; on B2 bradykinin receptor [6], 0.31 nM.
